The list is not random: actives were taken first. Their share in the collection is about 1.8%.
Fam108B inh: mouse Fam108B serine hydrolase inhibitors, primary screen, counter-screen for RBBP9 inhibitor project, biochemical, fluorescence polarization; hit rate 0.33% among 300,000; inhibition, % at 9.51 µM; recombinant Fam108B, FP-Rh probe fluorescence polarization; AID 1947, 2009;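 active means inhibition above the screen mean inhibition plus 3 SD, computed separately per campaign, cut at about 18% in these data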;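 further: inhibitors lower polarization as less probe binds the enzyme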
TCR CD3 inh: inhibitors of human TCR-CD3 interaction, primary screen, biochemical, fluorescence, TAMRA-labeled TCR probe | inhibition, % at 9.4 µM | hit rate 0.37% among 360,000;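 further: recombinant mutant TCR 2C K166C tagged with TAMRA read by polarization; 0% = receptor in buffer alone and 100% = receptor with positive control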
HTRA1 inhibitor: HTRA1 serine protease inhibitors, primary screen, biochemical, fluorescence polarization, HTS. recombinant HTRA1, FP-rhodamine activity-based probe. Q92743. inhibition, % at 5.96 µM. hit rate 0.5% among 340,000. AID 504803, 2011; in the data active means inhibition above about 36%;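 further: 0% = enzyme with DMSO and 100% = wells lacking enzyme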
ABHD4 inh: ABHD4 inhibitors, primary screen, biochemical, fluorescence polarization, mouse; (Lyso)-N-acylphosphatidylethanolamine lipase (Mus musculus), Q8VD66; purified mABHD4, FP-Rh probe fluorescence polarization; inhibition, % at 8.92 µM; hit rate 0.54% among 370,000; AID 720543, 2013;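 active means inhibition exceeding the mean over every tested compound plus 3 SD, cut at about 30% in these data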;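 further: 0% = plate median of compound wells and 100% = S159A mutant with DMSO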
Target sequence (Q8VD66 whole entry, looked up): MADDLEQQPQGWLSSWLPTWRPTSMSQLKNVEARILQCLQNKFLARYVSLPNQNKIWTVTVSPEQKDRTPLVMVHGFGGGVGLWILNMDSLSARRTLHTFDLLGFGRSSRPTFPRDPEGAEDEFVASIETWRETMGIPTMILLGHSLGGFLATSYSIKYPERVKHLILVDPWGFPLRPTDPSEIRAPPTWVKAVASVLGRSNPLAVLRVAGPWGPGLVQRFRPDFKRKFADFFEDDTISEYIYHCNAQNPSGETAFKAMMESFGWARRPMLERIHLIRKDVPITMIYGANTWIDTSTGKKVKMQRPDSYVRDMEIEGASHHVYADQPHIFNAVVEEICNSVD
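System: mouse ABHD4 enzyme, wild type / Medium: HEPES pH 7.0, NaCl, Pluronic buffer / Reagent: FP-Rh activity-based fluorescent probe / Control set: S159A mutant high control, sample median low control / Detection: fluorescence polarization with parallel and perpendicular emission, 525/598 nm / Schedule: 45 min + 60 min at 25 °C / Compound dosing: 8.92 µM, single dose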
PME-1 inh: PME-1 inhibitors via competitive probe labeling, primary screen, biochemical, fluorescence polarization, FP-Rh probe, HTS | Protein phosphatase methylesterase 1 (Homo sapiens), Q9Y570 | recombinant PME-1 | inhibition, % at 5.9 µM | hit rate 0.53% among 320,000;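 active means inhibition above the campaign mean of all compounds plus 3 SD, cut at about 26% in these data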;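 further: competitive labeling of PME-1 active site by serine hydrolase directed probe; 0% = PME-1 with DMSO and 100% = wells lacking PME-1 enzyme; inhibitors block probe labeling so polarization falls and inhibition rises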
SIAE inh: human SIAE inhibitors, primary screen, biochemical, fluorescence polarization, FP-Rh probe, 1536-well HTS; inhibition, % at 9.66 µM; hit rate 0.69% among 370,000; SIAE FP-Rh probe binding; Sialate O-acetylesterase (Homo sapiens), Q9HAT2; AID 1053197, 2014;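 active means inhibition above a cutoff: mean of compounds within the control limits plus 3 SD of those, cut at about 17% in these data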;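 further: 0% = plate median of compound wells and 100% = probe without SIAE protein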
HTRA1 inh conf: HTRA1 protease inhibitors, retest, confirmation, biochemical, fluorescence polarization. shares compounds with HTRA1 inhibitor. recombinant HTRA1, FP-rhodamine activity-based probe. inhibition, % at 5.96 µM. hit rate 66% among 1,600;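 active means mean inhibition over three repeats above a set limit taken from the earlier primary screen, cut at about 37% in these data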;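 further: 0% = HTRA1 with DMSO and 100% = wells lacking HTRA1; inhibitors block probe binding so polarization drops and inhibition rises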
BSA probe FL: compounds interfering with TAMRA-BSA probe, counter-screen for TCR-CD3 interaction inhibitor project, biochemical, fluorescence, TAMRA-labeled BSA | shares compounds with TCR CD3 inh | TAMRA-labeled BSA probe fluorescence counterscreen | inhibition, % at 9.4 µM | hit rate 10% among 1,200 | AID 652035, 2013; in the data active means inhibition above about 23%;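 further: 0% = buffer low control and 100% = reference high control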
TCR-CD3 conf: TCR-CD3 interaction inhibitors, retest, confirmation, biochemical, fluorescence, TAMRA-labeled TCR probe | shares compounds with TCR CD3 inh | TAMRA-labeled TCR probe fluorescence binding assay | inhibition, % at 9.4 µM | hit rate 48% among 1,200 | AID 652036, 2013
Starred values were filed as active, the others as inactive; . = no result given. Unless noted, no stated cut-off is given here; in the data, active means inhibition above about 19%; inactive means the rest.

SMILES	Fam108B inh	TCR CD3 inh	HTRA1 inhibitor	ABHD4 inh	PME-1 inh	SIAE inh	HTRA1 inh conf	BSA probe FL	TCR-CD3 conf
O=C(Cc1nnc(NC(=O)c2ccccc2)s1)N/N=C\c1ccc(O)c(O)c1	3	34*	43*	28	-1	6	48*	-11	33*
O=C(OC12CCCN(C1)/C(=C/c1ccccc1)C2)c1ccccc1 (configuration not stated)	.	.	.	5	.	0	.	.	.
O=C(COC(=O)c1nc(Cl)ccc1Cl)Nc1ncc(Cl)cc1Cl	3	0	63*	-2	1	8	6	.	.
Cc1cc(Cl)ccc1NC(=O)CCC(=O)N/N=C/c1cc([N+](=O)[O-])ccc1O	-1	-6	9	9	4	0	.	.	.
COc1cccc2cc(C(=O)N3CC(C)OC(C)C3)c(=O)oc12 (configuration not stated)	-3	-15	1	-5	8	-5	.	.	.
Cc1ccc(/C=C2\SC(=S)N(CCC(=O)NNC(=O)c3ccccc3O)C2=O)cc1	-6	29*	38*	13	4	6	59*	-9	33*
COc1cc(C=Nc2cccc(C)c2)c(O)c([N+](=O)[O-])c1	-2	-2	10	12	6	7	.	.	.
O=C(NC(=S)NNC(=O)c1ccccc1O)c1ccco1	15	25*	39*	24	4	10	67*	-9	19
COc1ccc(OCC(C)CN2CCC(C(O)(c3ccccc3)c3ccccc3)CC2)cc1 (configuration not stated)	.	.	.	-2	.	-3	.	.	.
COc1cccc(/C=C2/SC(=S)N(CC(=O)NNC(=O)c3ccccc3O)C2=O)c1	-37	25*	46*	-6	-42	-81	8	-6	46*
COc1ccc(N2CCN(CCCNC(=O)Cc3ccc(C(F)(F)F)cc3)CC2)cc1	.	.	.	0	.	5	.	.	.
O=C(O)C1Nc2c(O)cc(Cl)c([N+](=O)[O-])c2C2C=CCC12 (configuration not stated)	79*	91*	66*	61*	11	53*	63*	-19	51*
O=C(CCN1CCN(c2ccccc2)CC1)N/N=C/c1ccc(O)c(O)c1O	.	30*	47*	24	.	12	37*	-5	24*
Nc1nc(O)c(N=Nc2ccc(S(N)(=O)=O)cc2)c(=O)[nH]1	.	-3	.	-3	.	-2	.	.	.
Cc1cc(C)c(C)c(S(=O)(=O)N2CCC(C(=O)NNC(=O)c3ccccc3O)CC2)c1C	2	32*	46*	7	6	0	48*	-6	22*
C/C(=N\Nc1nc2ccccc2[nH]1)c1ccc2c(c1)OCO2	-2	6	19	24	-25	10	.	.	.
O=C(CSc1nc2ccccc2n1CCc1ccccc1)c1ccc(O)c(O)c1	.	23*	70*	24	.	20*	66*	-10	32*
C/C(CC(=O)Nc1ccccn1)=N\NC(=O)c1ccccc1O	4	45*	56*	17	3	11	26	23*	37*
COc1ccc(C)cc1NC(=O)NNC(=O)c1cc2ccccc2cc1O	12	22*	42*	5	26*	5	35	-2	26*
O=C(/C=C/c1cccs1)NC(=S)NNC(=O)c1ccccc1O	9	-11	48*	6	-19	6	58*	.	.
CC1=Nc2cccc3cccc(c23)N1	1	39*	42*	26	4	12	18	45*	23*
COc1ccccc1C1CC(c2ccc(NS(C)(=O)=O)cc2)=NN1C(=O)c1ccccc1 (configuration not stated)	3	3	-5	-4	2	-2	.	.	.
O=C(OCc1cn(Cc2ccc(F)cc2)nn1)N1CCOCC1	.	.	.	3	.	-1	.	.	.
COc1ccc(-c2cc3ccccc3n2CC(O)CN2CCC(C)CC2)cc1 (configuration not stated)	3	1	-9	11	-1	-1	.	.	.
O=C(CCN1C(=O)/C(=C/c2ccccc2Cl)SC1=S)NNC(=O)c1ccccc1O	-5	43*	55*	-2	1	-2	70*	3	34*
SMILES	Fam108B inh	TCR CD3 inh	HTRA1 inhibitor	ABHD4 inh	PME-1 inh	SIAE inh	HTRA1 inh conf	BSA probe FL	TCR-CD3 conf
C/C(=N\NC(=O)c1cc2ccccc2cc1O)c1ccc2c(c1)OCO2	4	1	42*	13	14	-10	7	.	.
COc1cccc(C(=O)Oc2c(CN3CCOCC3)cc(Cl)c3cccnc23)c1	5	-4	36	9	-6	-1	.	.	.
COC(=O)CSc1nnc(-c2ccc(NS(=O)(=O)c3c(C(C)C)cc(C(C)C)cc3C(C)C)cc2)o1	.	.	.	-58	.	-54	.	.	.
O=C(N/N=C/c1ccc(O)c(O)c1)N/N=C/c1ccc(O)c(O)c1	.	65*	38*	27	.	-12	19	-13	81*
Oc1ccc(/C=N/Nc2ncnc3c2ncn3Cc2ccccc2)cc1O	-4	53*	49*	29	11	2	50*	-4	46*
CCC[C@H]1[C@@H](OC(=O)NC2CCCCC2)CC[C@@]23CCCN2C(=O)CCC[C@@H]13	.	.	.	-5	.	2	.	.	.
Cc1ccc(/C=C2\SC(=S)N(CCCC(=O)NNC(=O)c3ccccc3O)C2=O)cc1	-20	33*	37*	9	-1	8	53*	-3	22*
COc1ccc(-c2cc3ccccc3n2CC(O)Cn2nc(C)cc2C)cc1 (configuration not stated)	4	3	38*	-8	-2	13	-11	.	.
O=C(NNC(=S)NC(=O)c1ccco1)c1ccc(NC(=O)c2ccccc2)cc1	4	13	-19	4	-1	2	.	.	.
O=C(CSc1nc2ccccc2c(=O)[nH]1)c1ccc(O)c(O)c1	4	32*	43*	34*	1	1	43*	-19	34*
COc1ccc(C2COc3cc(O)ccc3C2)c(OC)c1O (configuration not stated)	0	-10	-6	2	4	5	.	.	.
Cc1cc(NC(=O)c2cccc(S(=O)(=O)N3CCCCC3)c2)no1	0	-7	-4	0	5	2	.	.	.
O=C(NC(=S)NNC(=O)c1ccccc1O)c1cccnc1	17	29*	49*	12	3	1	63*	-2	31*
O=C(CN1C(=O)/C(=C/c2ccccc2)SC1=S)NNC(=O)c1ccccc1O	-10	18	55*	-1	-4	2	42*	.	.
